Reference: article PMC6939458 (Cancer cell, 2019)

Tests used:
[1] = test system: MycCaP organoids and FVB mouse prostate organoids; experiment: Prostate organoid culture; format: cell-based; conditions: 4 days treatment
Summary of the method: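 Prostate lobes from 8–10-week-old FVB males were minced and digested with collagenase in RPMI1640/10% FBS for 2 hr at 37 °C. Trypsin and DNase I followed, then a 40 μm strainer. Cells were plated on ultra-low-attachment plates: 5,000 normal cells or 1000 MycCaP cells per 100 μl, with media added at day 4. Organoids formed by day 7 (normal) or day 4 (MycCaP). They were pelleted, resuspended in media with compound or DMSO, and imaged in bright field 4 days after treatment.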

[2] = Maximum tolerated dose / acute toxicity in mice; format: in vivo; conditions: 361-treated mice
[3] = test system: MYC-dependent cancer cells; experiment: Cell viability, MYC-dependent cancer cells; format: cell-based; conditions: MycCaP, LNCaP, PC3, MV4–11, HL-60, P493–6, SK-N-B2; 5 days
Summary of the method: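 Cells were seeded at 1000 to 5000 per well in 96-well plates, depending on cell type. Viable cells were counted, or MTS absorbance was read at 490 nm, 2 to 7 days after treatment. MycCaP, PC3, LNCaP and P493–6 were grown in RPMI1640, SK-N-BE(2) in F12 and MV411 in IMDM, each with 10% heat-inactivated FBS and 1% penicillin-streptomycin.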

[4] = test system: MycCaP tumor allografts; experiment: MycCaP allograft/xenograft mouse model; format: in vivo
Summary of the method: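 Male FVB (allograft) or NSG (xenograft) mice, 6–8 weeks, ~25 g, acclimated >4 days. Injected s.c. in flanks with 1 × 10⁶ MycCaP E-box-luciferase cells in 100 μl Matrigel. Tumors followed by caliper ((length × width × width)/2) and by bioluminescent imaging after i.p. substrate injection. Body weight recorded. Tumor tissue assessed by H&E and immunofluorescence for Ki67, MYC pT58 and PD-L1.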

[5] = MycCaP E-box-Luc allografts, i.p.
[6] = MycCaP tumor tissue after treatment
[7] = MycCaP tumors post-361 treatment

SMILES: Cn1nc(C(F)(F)F)cc1-c1ccc(OCc2ccc(Cl)cc2)c(-c2cc(C(F)(F)F)cc(C(F)(F)F)c2)c1O [Compound 361, 6-((4-chlorobenzyl)oxy)-3-(1-methyl-3-(trifluoromethyl)-1H-pyrazol-5-yl)-3’,5’-bis(trifluoromethyl)-[1,1’-biphenyl]-2-ol]
- sensitivity of MycCaP versus normal prostate organoids [1]: more sensitive
- histopathological analysis of major organs [2]: suppression of the splenic white pulp and hepatocyte hypertrophy
- IC50s, cell viability [3]: low micromolar
- tumor inhibitory effect, FVB versus NSG mice ([4]; 50 mg/kg/day for 4 days): stronger tumor inhibitory effect in immunocompetent FVB mice
- tumor immune cells by flow cytometry ([4]; 50 mg/kg/day, 2 days on/2 days off for 2 rounds): an increase in CD3^+CD4^+ and CD3^+CD8^+ T cells, IFNγ-expressing CD4^+ and CD8^+ T cells, TNFα-expressing CD8^+ cells, dendritic cells and NK cells
- body weight ([4]; 70 mg/kg/day): without additional loss in mouse body weight
- body weight loss ([4]; 100 mg/kg/day, average): 10%
- tumor growth, combination with anti-PD1 ([4]; 361 50 mg/kg/day 2 days then anti-PD1 100 μg/d 2 days, 4 cycles): synergistic suppression of tumor growth
- tumor growth ([4]; FVB mice, established MycCaP allografts, 100 mg/kg/day): induced tumor regression
- E-box luciferase activity in vivo [4, 5]: significantly reduced
- tumor size, rapid in vivo screen [4, 5]: significantly reduced
- Ki67 proliferation marker in tumor tissues [4, 6]: decreased
- MYC pT58 level in tumor tissues [4, 6]: increased
- PD-L1 expression on tumor cells [4, 7]: upregulation of PD-L1 expression
- tumor infiltration of CD3+ T cells [4, 7]: enhanced tumor infiltration of CD3^+ T cells
- tolerability ([4]; combination study dose, 50 mg/kg/day 2 days on/off): well-tolerated
- tumor growth ([4]; treatment re-started at 70 mg/kg/day): effective in controlling tumor growth
